According to ChEMBL document CHEMBL5634107, “The design, synthesis, and inhibition of Clostridioides difficile spore germination by acyclic and bicyclic tertiary amide analogs of cholate” (Eur J Med Chem, 2023):
pIC50: −log10 of the molar value.

What was measured:
Clostridioides difficile [1] = assay: Inhibition of spore germination in Clostridium difficile R20291 assessed as residual activity at 125 uM measured every minute for 2 hrs by absorbance based analysis relative to control; type: functional
How it was run: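 Single-concentration screen of R20291 spores (OD580 1.0) in 100 mM sodium phosphate, pH 6.0, with 5 mg/mL bicarbonate and 2.5% DMSO. Compound at 125 μM final, in triplicate, with 6 mM taurocholate and 12 mM glycine. OD580 is read each minute for 2 h, normalized to time zero, and compared with untreated spores.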

Clostridioides difficile [2] = assay: Inhibition of spore germination in Clostridium difficile R20291 assessed as inhibition of spore germination measured every minute for 2 hrs by absorbance based analysis; type: functional, organism-based; settings: R20291, 2 h
How it was run: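 Spores of strain R20291 diluted to OD580 1.0 in 100 mM sodium phosphate, pH 6.0, with 5 mg/mL sodium bicarbonate. Germinant is 6 mM taurocholate plus 12 mM glycine, with compound at various concentrations. OD580 is read every minute for 2 h and normalized to time zero. Value is fitted from percent germination versus log concentration.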

| Structure (SMILES) | Activity (Clostridioides difficile [1]) | pIC50 (Clostridioides difficile [2]) |
| --- | --- | --- |
| C[C@H](CCC(=O)N1CCc2cc(F)ccc21)[C@H]1CC[C@H]2[C@@H]3[C@H](O)C[C@@H]4C[C@H](O)CC[C@]4(C)[C@H]3C[C@H](O)[C@]12C | 5% | 6.40 |
| C[C@H](CCC(=O)N1CCCc2ccccc21)[C@H]1CC[C@H]2[C@@H]3[C@H](O)C[C@@H]4C[C@H](O)CC[C@]4(C)[C@H]3C[C@H](O)[C@]12C | 17% | 4.66 |
| C[C@H](CCC(=O)N1CCCCC1)[C@H]1CC[C@H]2[C@@H]3[C@H](O)C[C@@H]4C[C@H](O)CC[C@]4(C)[C@H]3C[C@H](O)[C@]12C | 15% | 4.43 |
| Cc1ccc2c(c1)CCCN2C(=O)CC[C@@H](C)[C@H]1CC[C@H]2[C@@H]3[C@H](O)C[C@@H]4C[C@H](O)CC[C@]4(C)[C@H]3C[C@H](O)[C@]12C | 100% |  |
| C[C@H](CCC(=O)N(C)c1ccccc1)[C@H]1CC[C@H]2[C@@H]3[C@H](O)C[C@@H]4C[C@H](O)CC[C@]4(C)[C@H]3C[C@H](O)[C@]12C | 31% | 4.49 |
| C[C@H](CCC(=O)N1CCc2cc(Br)ccc2C1)[C@H]1CC[C@H]2[C@@H]3[C@H](O)C[C@@H]4C[C@H](O)CC[C@]4(C)[C@H]3C[C@H](O)[C@]12C | 100% |  |
| C[C@H](CCC(=O)N1CCc2cc(Cl)ccc21)[C@H]1CC[C@H]2[C@@H]3[C@H](O)C[C@@H]4C[C@H](O)CC[C@]4(C)[C@H]3C[C@H](O)[C@]12C | 70% |  |
| C[C@H](CCC(=O)N1CCCC1)[C@H]1CC[C@H]2[C@@H]3[C@H](O)C[C@@H]4C[C@H](O)CC[C@]4(C)[C@H]3C[C@H](O)[C@]12C | 29% | 4.42 |
| COc1ccc2c(c1)CCN(C(=O)CC[C@@H](C)[C@H]1CC[C@H]3[C@@H]4[C@H](O)C[C@@H]5C[C@H](O)CC[C@]5(C)[C@H]4C[C@H](O)[C@]13C)C2 | 100% |  |
| C[C@H](CCC(=O)N1CCc2ccccc2C1)[C@H]1CC[C@H]2[C@@H]3[C@H](O)C[C@@H]4C[C@H](O)CC[C@]4(C)[C@H]3C[C@H](O)[C@]12C | 78% |  |
| Cc1ccc2c(c1)CCN2C(=O)CC[C@@H](C)[C@H]1CC[C@H]2[C@@H]3[C@H](O)C[C@@H]4C[C@H](O)CC[C@]4(C)[C@H]3C[C@H](O)[C@]12C | 100% |  |
| C[C@H](CCC(=O)N1CCc2c(Cl)cccc21)[C@H]1CC[C@H]2[C@@H]3[C@H](O)C[C@@H]4C[C@H](O)CC[C@]4(C)[C@H]3C[C@H](O)[C@]12C | 95% |  |
| C[C@H](CCC(=O)N1CCc2ccccc21)[C@H]1CC[C@H]2[C@@H]3[C@H](O)C[C@@H]4C[C@H](O)CC[C@]4(C)[C@H]3C[C@H](O)[C@]12C | 4% | 6.00 |
| CCN(CC)C(=O)CC[C@@H](C)[C@H]1CC[C@H]2[C@@H]3[C@H](O)C[C@@H]4C[C@H](O)CC[C@]4(C)[C@H]3C[C@H](O)[C@]12C | 0.05% | 4.54 |
| C[C@H](CCC(=O)N1CCc2cc(Br)ccc21)[C@H]1CC[C@H]2[C@@H]3[C@H](O)C[C@@H]4C[C@H](O)CC[C@]4(C)[C@H]3C[C@H](O)[C@]12C | 90% |  |
| C[C@H](CCC(=O)N1CCC(O)CC1)[C@H]1CC[C@H]2[C@@H]3[C@H](O)C[C@@H]4C[C@H](O)CC[C@]4(C)[C@H]3C[C@H](O)[C@]12C | 88% |  |
| COc1ccc2c(c1)N(C(=O)CC[C@@H](C)[C@H]1CC[C@H]3[C@@H]4[C@H](O)C[C@@H]5C[C@H](O)CC[C@]5(C)[C@H]4C[C@H](O)[C@]13C)CC2 | 100% |  |
